{"data": "Experimental data gathered from unrelated publications", "target": "Phosphorylase b kinase gamma catalytic chain, skeletal muscle/heart isoform (PHKG1, Homo sapiens, UniProt Q16816)", "note": "Protocols differ between the studies behind these lines."}
{"SMILES": "Nc1ncc(-c2nc(N3CCOCC3)nc(N3CCOCC3)n2)c(C(F)F)n1", "read-out": "binding", "method": "competition with immobilised ligand", "tested at": "10 µM", "endpoint": "remaining binding", "value": "94%"}
{"SMILES": "COc1cc(Nc2ncc(F)c(Nc3ccc4c(n3)NC(=O)C(C)(C)O4)n2)cc(OC)c1OC", "read-out": "binding", "tested at": "10 µM", "endpoint": "inhibition", "value": "29%"}
{"SMILES": "N#CC1(c2ccccn2)CCN(Cc2cc(C(=O)O)c(=O)n3ccccc23)CC1", "read-out": "cell-free assay", "method": "competition with immobilised ligand", "tested at": "1 µM", "endpoint": "remaining binding", "value": "100%"}
{"SMILES": "Cc1nn(C)cc1-c1nc2c(N3CCN(Cc4ccc(Cl)cc4)CC3)c(Cl)cnc2[nH]1", "read-out": "binding", "method": "competition with immobilised ligand", "tested at": "1 µM", "endpoint": "remaining binding", "value": "100%"}
{"SMILES": "O=c1[nH]c2ccccc2n1C1CCN(Cc2ccc(-c3[nH]c4cc5ncnc5cc4nc3-c3ccccc3)cc2)CC1", "read-out": "cell-free assay", "tested at": "0.5 µM", "endpoint": "remaining signal", "value": "106%"}
{"SMILES": "COc1ncccc1-c1cnn2ccc(N3CCN(C(=O)OC(C)C)CC3)nc12", "read-out": "binding", "method": "competition with immobilised ligand", "tested at": "1 µM", "endpoint": "remaining binding", "value": "100%"}
{"SMILES": "Cn1cc(-c2cccc(N3CCc4c(sc5c4CC(C)(C)C5)C3=O)c2CO)cc(Nc2ccncn2)c1=O", "read-out": "enzyme activity", "mode": "inhibitor", "tested at": "1 µM", "endpoint": "inhibition", "value": "6%"}
{"SMILES": "Cn1cncc1[C@@](O)(COc1ccc(C#N)cc1-c1ccc(OC(F)(F)F)cc1)c1ccc(C#N)cc1", "read-out": "cell-free assay", "method": "competition with immobilised ligand", "tested at": "1 µM", "endpoint": "remaining binding", "value": "95%"}
{"SMILES": "Cn1cc(-c2cc(F)cc(N3CCn4c(cc5c4CCCC5)C3=O)c2CO)cc(Nc2ccc(N3CCN(C4COC4)CC3)cn2)c1=O", "read-out": "enzyme activity", "mode": "inhibitor", "tested at": "0.1 µM", "endpoint": "inhibition", "value": "6%"}
{"SMILES": "CC(C)(C)c1cc(C=C(C#N)C#N)cc(Br)c1O", "read-out": "enzyme activity", "mode": "inhibitor", "tested at": "0.5 µM", "endpoint": "remaining activity", "value": "96.7%"}
